Source: ChEMBL document CHEMBL3611968, “Reengineered tricyclic anti-cancer agents” (Bioorg Med Chem, 2015)
Active and inactive are the calls of the source. No cut-off for these calls is given here.

Experiments:
[1] = Tmax in mouse at 10 mg/kg, ip; assay type: ADME, organism-based; conditions: in vivo
[2] = biological target: D(1B) dopamine receptor (Homo sapiens) (UniProt P21918); assay: Binding affinity to dopamine D5 receptor (unknown origin) at 0.1 mM by radioligand displacement assay relative to control
NCI-H1650 [3] = assay: Cytotoxicity against human NCI-H1650 cells assessed as growth inhibition after 48 hrs by MTT assay; assay type: functional; conditions: NCI-H1650, 48 h
Procedure, shortened: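 H1650 cells were exposed to drug for 48 h at five concentrations bracketing 1–40 μM in 10 μM steps, with MTT read-out. GI50 is given only where the data form a sigmoidal dose response.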

[4] = Half life in mouse at 1 mg/kg, ip; assay type: ADME, organism-based; conditions: in vivo
[5] = AUCinfinity in mouse at 1 mg/kg, ip; assay type: ADME, organism-based; design: time infinity, route intraperitoneal; conditions: in vivo
[6] = Tmax in mouse at 10 mg/kg, po; assay type: ADME, organism-based; conditions: in vivo
[7] = biological target: D(2) dopamine receptor (Homo sapiens) (UniProt P14416); assay: Binding affinity to dopamine D2 receptor (unknown origin) at 1 mM by radioligand displacement assay relative to control
[8] = biological target: D(1A) dopamine receptor (Homo sapiens) (UniProt P21728); assay: Binding affinity to dopamine D1 receptor (unknown origin) at 0.1 mM by radioligand displacement assay relative to control
[9] = Initial drug concentration in mouse at 1 mg/kg, iv; assay type: ADME, organism-based; conditions: in vivo
[10] = biological target: D(1A) dopamine receptor (Homo sapiens) (UniProt P21728); assay: Binding affinity to dopamine D1 receptor (unknown origin) at 1 mM by radioligand displacement assay relative to control
[11] = AUCinfinity in mouse at 1 mg/kg, iv; assay type: ADME, organism-based; design: dose 1 mg/kg, time infinity, route intravenous; conditions: in vivo
[12] = Cmax in mouse at 10 mg/kg, po; assay type: ADME, organism-based; design: dose 10 mg/kg, route oral; conditions: in vivo
[13] = AUClast in mouse at 10 mg/kg, po; assay type: ADME, organism-based; conditions: in vivo
[14] = Half life in mouse at 1 mg/kg, iv; assay type: ADME, organism-based; conditions: in vivo
[15] = Clearance in mouse at 1 mg/kg, iv; assay type: ADME, organism-based; conditions: in vivo
NCI-H1650 [16] = assay: Cytotoxicity against human NCI-H1650 cells assessed as reduction of colony formation at 20 to 40 uM after 7 days by crystal violet staining; assay type: functional, cell-based
NCI-H1650 [17] = assay: Cell cycle arrest in human NCI-H1650 cells assessed as accumulation at sub-G1 phase by propidium iodide staining-based flow cytometric analysis; assay type: functional
[18] = Volume of distribution at steady state in mouse at 1 mg/kg, iv; assay type: ADME, organism-based; conditions: in vivo, read-out: Vdss
[19] = Cmax in mouse at 10 mg/kg, ip; assay type: ADME, organism-based; design: dose 10 mg/kg, route intraperitoneal; conditions: in vivo
[20] = AUClast in mouse at 10 mg/kg, ip; assay type: ADME, organism-based; conditions: in vivo
[21] = Bioavailability in mouse at 10 mg/kg, ip; assay type: ADME, organism-based; conditions: in vivo
[22] = Half life in mouse at 10 mg/kg, po; assay type: ADME, organism-based; conditions: in vivo
[23] = Oral bioavailability in mouse at 10 mg/kg; assay type: ADME, organism-based; conditions: in vivo
[24] = AUCinfinity in mouse at 10 mg/kg, po; assay type: ADME, organism-based; design: dose 10 mg/kg, time infinity, route oral; conditions: in vivo
[25] = AUClast in mouse at 1 mg/kg, iv; assay type: ADME, organism-based; conditions: in vivo
Mus musculus = assay: Toxicity in mouse assessed as induction of lethargy at 10 mg/kg relative to control; assay type: organism-based; conditions: in vivo
[26] = biological target: D(3) dopamine receptor (Homo sapiens) (UniProt P35462); assay: Binding affinity to dopamine D3 receptor (unknown origin) at 0.1 mM by radioligand displacement assay relative to control
[27] = biological target: D(3) dopamine receptor (Homo sapiens) (UniProt P35462); assay: Binding affinity to dopamine D3 receptor (unknown origin) at 1 mM by radioligand displacement assay relative to control
[28] = biological target: D(2) dopamine receptor (Homo sapiens) (UniProt P14416); assay: Binding affinity to dopamine D2 receptor (unknown origin) at 0.1 mM by radioligand displacement assay relative to control
[29] = biological target: T1, D(4) dopamine receptor (Homo sapiens) (UniProt P21917); assay: Binding affinity to dopamine D4 receptor (unknown origin) at 0.1 mM by radioligand displacement assay relative to control
T1 sequence (whole entry): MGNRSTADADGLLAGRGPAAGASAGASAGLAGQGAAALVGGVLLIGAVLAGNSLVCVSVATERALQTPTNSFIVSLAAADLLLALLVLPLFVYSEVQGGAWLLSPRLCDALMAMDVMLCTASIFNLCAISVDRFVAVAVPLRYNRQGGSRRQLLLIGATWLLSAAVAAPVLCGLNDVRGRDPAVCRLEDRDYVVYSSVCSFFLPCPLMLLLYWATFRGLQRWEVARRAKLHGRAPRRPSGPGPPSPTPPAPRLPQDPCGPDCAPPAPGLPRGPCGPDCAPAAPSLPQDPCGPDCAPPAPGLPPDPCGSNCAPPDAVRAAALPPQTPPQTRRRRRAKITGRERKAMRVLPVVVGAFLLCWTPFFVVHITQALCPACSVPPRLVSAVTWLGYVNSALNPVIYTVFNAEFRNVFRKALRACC

[30] = biological target: RAC-alpha serine/threonine-protein kinase (Homo sapiens) (UniProt P31749); assay: Inhibition of AKT phosphorylation in human NCI-H1650 cells at 20 to 40 uM after 12 hrs by Western blot analysis; assay type: cell-based
NCI-H1650 [31] = assay: Inhibition of ERK phosphorylation in human NCI-H1650 cells at 20 to 40 uM after 12 hrs by Western blot analysis; assay type: cell-based
[32] = biological target: T1, D(4) dopamine receptor (Homo sapiens); assay: Binding affinity to dopamine D4 receptor (unknown origin) at 1 mM by radioligand displacement assay relative to control
NCI-H1650 [33] = assay: Cell cycle arrest in human NCI-H1650 cells assessed as accumulation at sub-G1 phase at 1 to 40 uM by propidium iodide staining-based flow cytometric analysis; assay type: functional
[34] = biological target: D(1B) dopamine receptor (Homo sapiens) (UniProt P21918); assay: Binding affinity to dopamine D5 receptor (unknown origin) at 1 mM by radioligand displacement assay relative to control

Chain of D(2) dopamine receptor (Homo sapiens) (P14416 whole entry): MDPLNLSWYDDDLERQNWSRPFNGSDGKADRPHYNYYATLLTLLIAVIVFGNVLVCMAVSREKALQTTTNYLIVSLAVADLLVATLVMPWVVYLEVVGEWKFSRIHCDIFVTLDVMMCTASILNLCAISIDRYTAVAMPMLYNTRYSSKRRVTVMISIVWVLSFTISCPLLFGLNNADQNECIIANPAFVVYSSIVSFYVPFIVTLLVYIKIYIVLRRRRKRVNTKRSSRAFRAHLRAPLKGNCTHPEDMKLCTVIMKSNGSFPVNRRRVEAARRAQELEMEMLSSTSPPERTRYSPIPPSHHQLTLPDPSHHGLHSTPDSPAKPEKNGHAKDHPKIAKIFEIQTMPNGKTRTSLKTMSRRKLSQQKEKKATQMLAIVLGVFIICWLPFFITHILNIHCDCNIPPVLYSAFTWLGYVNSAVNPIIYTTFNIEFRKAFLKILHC
Chain of D(3) dopamine receptor (Homo sapiens) (P35462 whole entry): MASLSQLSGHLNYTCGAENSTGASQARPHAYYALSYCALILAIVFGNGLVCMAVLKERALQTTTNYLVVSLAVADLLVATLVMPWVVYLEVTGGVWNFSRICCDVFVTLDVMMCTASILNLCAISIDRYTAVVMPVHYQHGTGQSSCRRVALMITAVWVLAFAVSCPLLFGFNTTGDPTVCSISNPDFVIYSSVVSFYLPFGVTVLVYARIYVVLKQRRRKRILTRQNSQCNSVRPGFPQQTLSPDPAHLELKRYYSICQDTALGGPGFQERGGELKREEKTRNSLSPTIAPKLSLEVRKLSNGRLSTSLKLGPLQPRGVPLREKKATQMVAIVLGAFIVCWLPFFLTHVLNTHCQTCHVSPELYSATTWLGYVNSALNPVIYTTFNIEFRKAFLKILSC
Chain of D(1B) dopamine receptor (Homo sapiens) (P21918 whole entry): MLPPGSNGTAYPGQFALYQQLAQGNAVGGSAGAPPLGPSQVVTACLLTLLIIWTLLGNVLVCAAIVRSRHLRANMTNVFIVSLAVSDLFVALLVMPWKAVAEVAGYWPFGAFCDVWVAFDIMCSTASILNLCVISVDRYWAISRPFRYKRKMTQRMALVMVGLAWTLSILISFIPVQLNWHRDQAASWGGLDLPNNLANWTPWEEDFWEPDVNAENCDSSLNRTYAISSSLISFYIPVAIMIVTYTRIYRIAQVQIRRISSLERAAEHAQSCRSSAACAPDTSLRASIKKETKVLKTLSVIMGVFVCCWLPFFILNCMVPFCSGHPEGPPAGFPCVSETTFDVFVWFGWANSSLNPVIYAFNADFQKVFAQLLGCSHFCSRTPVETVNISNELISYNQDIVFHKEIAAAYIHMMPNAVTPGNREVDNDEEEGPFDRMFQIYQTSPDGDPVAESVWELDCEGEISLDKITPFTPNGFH
Chain of D(1A) dopamine receptor (Homo sapiens) (P21728 whole entry): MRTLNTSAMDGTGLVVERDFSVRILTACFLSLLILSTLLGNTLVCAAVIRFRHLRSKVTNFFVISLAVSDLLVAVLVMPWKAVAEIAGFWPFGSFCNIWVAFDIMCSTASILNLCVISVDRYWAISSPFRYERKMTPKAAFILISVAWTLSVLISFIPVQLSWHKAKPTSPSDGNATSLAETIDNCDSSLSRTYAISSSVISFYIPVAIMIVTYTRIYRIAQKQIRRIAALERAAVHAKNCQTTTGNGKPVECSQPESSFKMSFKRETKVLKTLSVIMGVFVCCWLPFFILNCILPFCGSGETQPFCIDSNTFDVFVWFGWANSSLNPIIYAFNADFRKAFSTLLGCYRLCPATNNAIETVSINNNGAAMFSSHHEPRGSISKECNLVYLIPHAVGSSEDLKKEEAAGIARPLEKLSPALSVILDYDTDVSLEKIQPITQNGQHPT
Chain of RAC-alpha serine/threonine-protein kinase (Homo sapiens) (P31749 whole entry): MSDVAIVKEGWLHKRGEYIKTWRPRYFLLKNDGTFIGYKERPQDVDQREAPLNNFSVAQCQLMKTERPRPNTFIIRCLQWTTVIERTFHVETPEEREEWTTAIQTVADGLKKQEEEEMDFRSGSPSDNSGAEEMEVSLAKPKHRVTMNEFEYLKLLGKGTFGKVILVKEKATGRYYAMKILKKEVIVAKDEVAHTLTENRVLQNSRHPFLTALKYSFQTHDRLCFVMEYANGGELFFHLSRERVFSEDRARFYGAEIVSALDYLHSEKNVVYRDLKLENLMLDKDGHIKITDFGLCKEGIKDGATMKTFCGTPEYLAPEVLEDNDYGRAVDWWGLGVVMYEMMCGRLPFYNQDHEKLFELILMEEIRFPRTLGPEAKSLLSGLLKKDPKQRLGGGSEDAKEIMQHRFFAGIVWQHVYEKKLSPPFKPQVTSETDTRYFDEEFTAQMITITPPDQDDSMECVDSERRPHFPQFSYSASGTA

Row | Tmax [1] | inhibition [2] | half-life [4] | AUC(0-inf) [5] | Tmax [6] | inhibition [7] | inhibition [8] | C0 [9] | inhibition [10] | AUC(0-inf) [11] | Cmax [12] | AUC(0-t) [13] | clearance [15] | Vd [18] | Cmax [19] | AUC(0-t) [20] | Compound | GI50 (NCI-H1650 [3]) | Activity (NCI-H1650 [16]) | Activity (NCI-H1650 [17]) | Activity (Mus musculus) | other results
1 | 1 h | < 10% | 4.35 h | 7.57 µg·h/mL | 0.5 h | 14% | < 5% | 2.97 µg/mL | 12% | 1.5 µg·h/mL | 0.834 µg/mL | 2.5 µg·h/mL | 0.666 L/h/kg | 0.72 L/kg | 2.25 µg/mL | 7.44 µg·h/mL | Cc1ccc(S(=O)(=O)NCCCN2c3ccccc3Sc3ccc(Cl)cc32)cc1 | > 40 µM | Active | Dose-dependent effect | Non-toxic | half-life [14]: 1.36 h; bioavailability [21]: 50.2%; half-life [22]: 3.14 h; bioavailability [23]: 16.9%; AUC(0-inf) [24]: 2.51 µg·h/mL; AUC(0-t) [25]: 1.48 µg·h/mL
2 | 0.25 h | < 10% | 2.87 h | 1.45 µg·h/mL | 0.5 h | 21% | < 5% | 1.21 µg/mL | 14% | 0.317 µg·h/mL | 0.349 µg/mL | 0.489 µg·h/mL | 3.15 L/h/kg | 1.76 L/kg | 0.859 µg/mL | 1.45 µg·h/mL | COC(=O)NCCCN1c2ccccc2Sc2ccc(Cl)cc21 | > 40 µM | Active | Dose-dependent effect | Non-toxic | inhibition [26]: < 5%; bioavailability [21]: 46.6%; inhibition [27]: 22%; half-life [22]: 1.19 h; inhibition [28]: < 5%; inhibition [29]: < 5%; bioavailability [23]: 15.8%; AUC(0-inf) [24]: 0.498 µg·h/mL; AUC(0-t) [25]: 0.31 µg·h/mL
3 |  | 81% |  |  |  | > 95% | > 95% |  | > 95% |  |  |  |  |  |  |  | CN1CCN(CCCN2c3ccccc3Sc3ccc(C(F)(F)F)cc32)CC1 [TRIFLUOPERAZINE] | 12.2 µM |  |  | Toxic | inhibition [30]: Active; inhibition (NCI-H1650 [31]): Active; inhibition [26]: > 95%; inhibition [27]: > 95%; inhibition [28]: > 95%; inhibition [29]: 73%; inhibition [32]: > 95%; Activity (NCI-H1650 [33]): Active; inhibition [34]: > 95%
4 |  |  |  |  |  |  |  |  |  |  |  |  |  |  |  |  | O=S(=O)(NCCN1c2ccccc2Sc2ccc(Cl)cc21)c1ccc(Cl)cc1 | 20 µM |  |  |  | inhibition [30]: Active; inhibition (NCI-H1650 [31]): Active
